Measurements reported in ChEMBL document CHEMBL2029317, “(Z)-2-(2-bromophenyl)-3-{[4-(1-methyl-piperazine)amino]phenyl}acrylonitrile (DG172): an orally bioavailable PPARβ/δ-selective ligand with inverse agonistic properties” (J Med Chem, 2012).
Activity calls are given as the source filed them. The rule behind the calls is not given here.

target: T1, Peroxisome proliferator-activated receptor delta (Mus musculus) (UniProt P35396); test: Antagonist activity at PPARbeta/delta in mouse NIH3T3 cells coexpressing LexA assessed as decrease in L165,041-induced transcriptional activation at 1 uM after 48 hrs by luciferase reporter gene assay relative to control; format: functional, cell-based
T1 sequence (whole entry): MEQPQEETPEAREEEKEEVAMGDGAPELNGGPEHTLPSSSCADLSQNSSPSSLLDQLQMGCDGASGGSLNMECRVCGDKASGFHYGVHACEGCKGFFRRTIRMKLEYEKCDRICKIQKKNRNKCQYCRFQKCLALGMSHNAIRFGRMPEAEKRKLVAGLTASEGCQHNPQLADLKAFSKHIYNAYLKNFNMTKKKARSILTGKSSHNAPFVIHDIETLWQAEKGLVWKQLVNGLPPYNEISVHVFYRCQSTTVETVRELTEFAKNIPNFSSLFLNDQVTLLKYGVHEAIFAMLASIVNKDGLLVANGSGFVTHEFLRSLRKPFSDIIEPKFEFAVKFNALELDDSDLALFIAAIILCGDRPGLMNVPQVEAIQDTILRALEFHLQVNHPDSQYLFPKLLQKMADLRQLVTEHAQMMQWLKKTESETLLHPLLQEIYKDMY
Outline: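 NIH3T3 cells were transfected with LexA-PPARα, -PPARβ/δ or -PPARγ fusion plasmids plus the 7L-TATAi luciferase reporter. From 4 h post-transfection, cells received inhibitory ligand (1 μM) for 48 h. Agonists followed: GW7647 300 nM (PPARα), L165,041 1 μM (PPARβ/δ) or GW1929 300 nM (PPARγ), or agonist solvent. Induction is luciferase activity with agonist relative to solvent; triplicates with t test.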

Row | Structure (SMILES) | Activity
1 | N#C/C(=C\c1ccc(N2CCCCC2)cc1)c1ccccc1 | Active

target: T2, Peroxisome proliferator-activated receptor delta (Mus musculus, UniProt P35396); test: Inverse agonist activity at PPARbeta/delta in mouse C2C12 cells assessed as inhibition of Angptl4 expression after 24 hrs by RT-qPCR analysis; format: functional, cell-based
T2 sequence (P35396 whole entry): T1 sequence (whole entry)

Row | Structure (SMILES) | IC50
2 | CN(C)c1ccc(/C=C(\C#N)c2ccccc2)cc1 | > 500 nM

target: T1, Peroxisome proliferator-activated receptor delta (Mus musculus); test: Displacement of fluormone Pan-PPAR Green from mouse recombinant GST-tagged PPARbeta/delta LBD at 1 uM after 60 mins by TR-FRET assay
Outline: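 Competitive binding by LanthaScreen TR-FRET: recombinant GST-PPARβ/δ LBD, detected through a terbium-labelled anti-GST antibody, was incubated with Fluormone Pan-PPAR Green. Compound was tested at 1 μM. Read-out is the 520 nm/495 nm emission ratio after terbium excitation, as averages of triplicates ± SD.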

Row | Structure (SMILES) | Activity
3 | CN(C)c1ccc(/C=C/C=C(\C#N)c2ccccc2)cc1 | inactive
4 | CN(C)c1ccc(/C=C(\C#N)c2ccccc2I)cc1 | Active
5 | COc1ccccc1/C(C#N)=C/c1ccc(N(C)C)cc1 | Active
6 | CN(C)c1ccc(/C=C(\C#N)c2ccccc2C#N)cc1 | Active
7 | N#C/C(=C\c1ccc(N2CCCCC2)cc1)c1ccccc1 | Active
8 | N#C/C(=C\c1ccccc1Br)c1ccccc1 | Active
9 | CN(C)c1ccc(/C=C(\C#N)c2ccccc2C(F)(F)F)cc1 | Active
10 | N#C/C(=C\c1ccccc1)c1ccccc1 | Active
11 | CN(C)c1ccc(/C=C/c2ccccc2)cc1 | inactive
12 | CN(C)Cc1ccc(/C=C(\C#N)c2ccccc2)cc1 | Active
13 | N#C/C(=C\c1ccc(N2CCCC2)cc1)c1ccccc1 | Active
14 | N#C/C(=C\c1ccc(Nc2ccccc2)cc1)c1ccccc1 | Active
15 | N#C/C(=C\c1cccc(Br)c1)c1ccccc1 | Active
16 | CN(C)c1ccc(/C=C(\C#N)c2ccccc2Br)cc1 | Active
17 | CN(C)c1ccc(/C=C(\C#N)c2ccccc2[N+](=O)[O-])cc1 | Active
18 | CN(C)c1ccc(/C=C(\C#N)c2ccc([N+](=O)[O-])cc2)cc1 | Active
19 | N#C/C(=C\c1ccc(NC2CCCCC2)cc1)c1ccccc1 | Active

Row | Structure (SMILES) | Activity
20 | N#C/C(=C\c1ccc(N2CCNCC2)cc1)c1ccccc1 | Active
21 | CN1CCN(c2ccc(/C=C(\C#N)c3ccccc3)cc2)CC1 | Active
22 | CN(C)c1ccc(/C=C(\C#N)c2ccccc2F)cc1 | Active
23 | CN(C)c1ccc(/C=C(\C#N)c2cccc(Cl)c2)cc1 | Active
24 | N#C/C(=C\c1ccc(N)cc1)c1ccccc1 | Active
25 | COc1ccc(/C(C#N)=C/c2ccc(N(C)C)cc2)cc1 | Active
26 | CN(C)c1ccc(C(C#N)=Cc2ccccc2)cc1 | inactive
27 | CN(C)c1ccc(CC(C#N)c2ccccc2)cc1 (racemic) | inactive
28 | N#C/C(=C\c1ccc(N2CCOCC2)cc1)c1ccccc1 | Active
29 | CN(C)c1ccc(/C=C(\C#N)c2ccc(F)cc2)cc1 | Active
30 | CC1CCN(c2ccc(/C=C(\C#N)c3ccccc3)cc2)CC1 | Active
31 | N#C/C(=C\c1ccc(Br)cc1)c1ccccc1 | Active
32 | COc1ccc(/C=C(\C#N)c2ccccc2)cc1 | Active
33 | N#C/C(=C\c1ccc(Cl)cc1)c1ccccc1 | Active
34 | CN(C)c1ccc(/C=C(\C#N)c2ccc(Cl)cc2)cc1 | Active
35 | N#C/C(=C\c1ccc(N2CCCCCC2)cc1)c1ccccc1 | Active
36 | N#C/C(=C\c1ccc(C(F)(F)F)cc1)c1ccccc1 | Active
